Laboratory results reported in ChEMBL document CHEMBL1124786, “Potent, low molecular weight renin inhibitors containing a C-terminal heterocycle: hydrogen bonding at the active site” (J Med Chem, 1990).

Columns and labels:
Renin [1] = molecular target: T1, Renin (Homo sapiens, UniProt P00797); assay: In vitro inhibition of human plasma renin.; format: cell-free
T1 sequence (P00797 whole entry): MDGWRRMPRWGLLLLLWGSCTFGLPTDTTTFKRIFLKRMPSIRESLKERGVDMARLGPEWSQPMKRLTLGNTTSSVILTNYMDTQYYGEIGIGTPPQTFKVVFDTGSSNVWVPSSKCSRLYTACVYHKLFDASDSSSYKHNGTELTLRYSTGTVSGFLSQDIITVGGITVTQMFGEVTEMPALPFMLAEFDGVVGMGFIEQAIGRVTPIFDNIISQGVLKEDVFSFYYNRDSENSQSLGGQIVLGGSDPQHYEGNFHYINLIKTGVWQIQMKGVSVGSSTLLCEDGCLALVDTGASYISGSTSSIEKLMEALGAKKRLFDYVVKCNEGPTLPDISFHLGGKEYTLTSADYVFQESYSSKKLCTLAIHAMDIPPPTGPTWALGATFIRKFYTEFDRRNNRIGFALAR
How it was run: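 Renin activity was measured in human plasma at pH 7.4, and the result is reported as IC50 in nM.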

Renin [2] = molecular target: T1, Renin; assay: In vitro inhibition of purified human renal renin.
How it was run: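 The enzyme was human renal renin, purified and tested at pH 6.0. The read-out is IC50 in nM.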

Cathepsin D (Bos taurus) [3] = molecular target: T2, Cathepsin D (Bos taurus) (UniProt P80209); assay: Percent inhibition against bovine Cathepsin D at a concentration of 1 x 10 e-5 M and pH 3
T2 sequence (whole entry): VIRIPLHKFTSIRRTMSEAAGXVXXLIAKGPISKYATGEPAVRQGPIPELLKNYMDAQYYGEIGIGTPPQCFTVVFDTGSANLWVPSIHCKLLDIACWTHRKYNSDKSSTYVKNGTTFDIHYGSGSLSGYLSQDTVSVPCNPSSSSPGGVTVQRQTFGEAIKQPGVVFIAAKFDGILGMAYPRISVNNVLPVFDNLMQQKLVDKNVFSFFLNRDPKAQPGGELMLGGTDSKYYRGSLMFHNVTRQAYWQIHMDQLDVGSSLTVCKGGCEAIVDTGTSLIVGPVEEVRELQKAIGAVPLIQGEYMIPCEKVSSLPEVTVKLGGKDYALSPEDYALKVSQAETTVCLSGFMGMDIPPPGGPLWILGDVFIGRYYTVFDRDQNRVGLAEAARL

Pepsin A (Sus scrofa) = Pepsin A (Sus scrofa) (UniProt P00791); assay: Percent inhibition against porcine pepsin at a concentration of 1 x 10 e-5 M and pH 2
Cathepsin D (Bos taurus) [4] = molecular target: T2, Cathepsin D (Bos taurus); assay: Percent inhibition against bovine cathepsin D at a concentration of 1 x 10 e-5 M and pH 3

Pepsin A (Sus scrofa), sequence (P00791 60-385 limits assumed): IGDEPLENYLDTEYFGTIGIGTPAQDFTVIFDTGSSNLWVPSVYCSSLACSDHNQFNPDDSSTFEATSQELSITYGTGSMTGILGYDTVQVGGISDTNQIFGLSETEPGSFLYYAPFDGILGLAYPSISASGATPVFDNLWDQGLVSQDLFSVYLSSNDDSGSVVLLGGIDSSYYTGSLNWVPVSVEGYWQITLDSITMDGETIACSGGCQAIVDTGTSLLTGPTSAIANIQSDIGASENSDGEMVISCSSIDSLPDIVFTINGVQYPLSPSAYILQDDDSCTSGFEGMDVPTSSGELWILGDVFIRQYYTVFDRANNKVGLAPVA

| Compound | IC50 (Renin [1]) | IC50 (Renin [2]) | inhibition (Cathepsin D (Bos taurus) [3]) | inhibition (Pepsin A (Sus scrofa)) | inhibition (Cathepsin D (Bos taurus) [4]) |
| --- | --- | --- | --- | --- | --- |
| CCON1C[C@@H]([C@H](O)[C@H](CC2CCCCC2)NC(=O)[C@H](Cc2cnc[nH]2)NC(=O)[C@H](Cc2ccccc2)NC(=O)OC(C)(C)C)OC1=O | 17 nM | 1.3 nM |  |  |  |
| CCN1C[C@@H]([C@H](O)[C@H](CC2CCCCC2)NC(=O)[C@H](Cc2cnc[nH]2)NC(=O)[C@H](Cc2ccccc2)NC(=O)OC(C)(C)C)NC1=O | 11 nM | 1.2 nM |  |  |  |
| CON1C[C@@H]([C@H](O)[C@H](CC2CCCCC2)NC(=O)[C@H](Cc2cnc[nH]2)NC(=O)[C@H](Cc2ccccc2)NC(=O)OC(C)(C)C)OC1=O | 9.2 nM | 0.9 nM |  |  |  |
| CON1C[C@@H]([C@H](O)[C@H](CC2CCCCC2)NC(=O)[C@H](Cc2c[nH]cn2)NC(=O)[C@H](Cc2ccccc2)NC(=O)OC(C)(C)C)OC1=O |  |  |  | 0% | 0% |
| CC(C)(C)OC(=O)N[C@@H](Cc1ccccc1)C(=O)N[C@@H](Cc1cnc[nH]1)C(=O)N[C@@H](CC1CCCCC1)[C@@H](O)[C@@H](O)CNC=O | 63 nM | 8 nM |  |  |  |
| CCCN1C[C@@H]([C@H](O)[C@H](CC2CCCCC2)NC(=O)[C@H](Cc2cnc[nH]2)NC(=O)[C@H](Cc2ccccc2)NC(=O)OC(C)(C)C)OC1=O | 12 nM | 1 nM |  |  |  |
| CC(C)(C)OC(=O)N[C@@H](Cc1ccccc1)C(=O)N[C@@H](Cc1cnc[nH]1)C(=O)N[C@@H](CC1CCCCC1)[C@@H](O)[C@@H]1CNC(=O)O1 | 25 nM | 4.7 nM |  |  |  |
| CC(C)CN1C[C@@H]([C@H](O)[C@H](CC2CCCCC2)NC(=O)[C@H](Cc2cnc[nH]2)NC(=O)[C@H](Cc2ccccc2)NC(=O)OC(C)(C)C)OC1=O | 21 nM | 3 nM |  |  |  |
| CC(C)ON1C[C@@H]([C@H](O)[C@H](CC2CCCCC2)NC(=O)[C@H](Cc2c[nH]cn2)NC(=O)[C@H](Cc2ccccc2)NC(=O)OC(C)(C)C)OC1=O | 26 nM | 1.4 nM |  |  |  |
| C=C1C[C@@H]([C@H](O)[C@H](CC2CCCCC2)NC(=O)[C@H](Cc2c[nH]cn2)NC(=O)[C@H](Cc2ccccc2)NC(=O)OC(C)(C)C)OC1=O | 21 nM | 0.71 nM |  |  |  |
| CC(C)(C)OC(=O)N[C@@H](Cc1ccccc1)C(=O)N[C@@H](Cc1c[nH]cn1)C(=O)N[C@@H](CC1CCCCC1)[C@@H](O)[C@@H]1CCNC(=O)O1 | 29 nM | 3.1 nM |  |  |  |
| CCN1C[C@@H]([C@H](O)[C@H](CC2CCCCC2)NC(=O)[C@H](Cc2c[nH]cn2)NC(=O)[C@H](Cc2ccccc2)NC(=O)OC(C)(C)C)OC1=O |  |  |  | 0% | 21% |
| CC(C)C[C@H](O)[C@H](O)[C@H](CC1CCCCC1)NC(=O)[C@H](Cc1c[nH]cn1)NC(=O)[C@H](Cc1ccccc1)NC(=O)OC(C)(C)C |  |  | 0% | 0% |  |
| CCN1C[C@@H]([C@H](O)[C@H](CC2CCCCC2)NC(=O)[C@H](Cc2cnc[nH]2)NC(=O)[C@H](Cc2ccccc2)NC(=O)OC(C)(C)C)NS1(=O)=O | 13 nM | 1.4 nM |  |  |  |
| CC(C)(C)OC(=O)N[C@@H](Cc1ccccc1)C(=O)N[C@@H](Cc1c[nH]cn1)C(=O)N[C@@H](CC1CCCCC1)[C@@H](O)[C@@H](O)CN=[N+]=[N-] |  |  | 0% | 0% |  |
| CON1CC([C@H](O)[C@@H](CC2CCCCC2)NC(=O)[C@H](Cc2c[nH]cn2)NC(=O)[C@H](Cc2ccccc2)NC(=O)OC(C)(C)C)OC1=O (single isomer, unassigned) |  | 43 nM |  |  |  |

The next lines start with the values.

| IC50 (Renin [1]) | IC50 (Renin [2]) | inhibition (Cathepsin D (Bos taurus) [3]) | inhibition (Pepsin A (Sus scrofa)) | inhibition (Cathepsin D (Bos taurus) [4]) | Compound |
| --- | --- | --- | --- | --- | --- |
| 2.8 nM | 0.63 nM |  |  |  | CCN1C[C@@H]([C@H](O)[C@H](CC2CCCCC2)NC(=O)[C@H](Cc2cnc[nH]2)NC(=O)[C@H](Cc2ccccc2)NC(=O)OC(C)(C)C)OC1=O |
| 7.4 nM | 0.7 nM |  |  |  | CC(C)(C)OC(=O)N[C@@H](Cc1ccccc1)C(=O)N[C@@H](Cc1c[nH]cn1)C(=O)N[C@@H](CC1CCCCC1)[C@@H](O)[C@@H]1CN(CCO)C(=O)O1 |
| 8.2 nM | 0.84 nM |  |  |  | CC(C)N1C[C@@H]([C@H](O)[C@H](CC2CCCCC2)NC(=O)[C@H](Cc2cnc[nH]2)NC(=O)[C@H](Cc2ccccc2)NC(=O)OC(C)(C)C)OC1=O |
| 8.8 nM | 1.4 nM |  |  |  | CN1C[C@@H]([C@H](O)[C@H](CC2CCCCC2)NC(=O)[C@H](Cc2c[nH]cn2)NC(=O)[C@H](Cc2ccccc2)NC(=O)OC(C)(C)C)OC1=O |
| 3 nM | 1.2 nM | 9% | 2% |  | C[C@@H]1CO[C@H]([C@H](O)[C@H](CC2CCCCC2)NC(=O)[C@H](Cc2c[nH]cn2)NC(=O)[C@H](Cc2ccccc2)NC(=O)OC(C)(C)C)C1 |
| 2.3 nM | 0.32 nM |  |  |  | C[C@H]1C[C@@H]([C@H](O)[C@H](CC2CCCCC2)NC(=O)[C@H](Cc2c[nH]cn2)NC(=O)[C@H](Cc2ccccc2)NC(=O)OC(C)(C)C)OC1=O |
| 2.8 nM | 0.89 nM |  |  |  | CC(C)(C)OC(=O)N[C@@H](Cc1ccccc1)C(=O)N[C@@H](Cc1cnc[nH]1)C(=O)N[C@@H](CC1CCCCC1)[C@@H](O)[C@@H]1CC(C)(C)C(=O)O1 |
| 9 nM |  |  |  |  | CC(C)(C)OC(=O)N[C@@H](Cc1ccccc1)C(=O)N[C@@H](Cc1cnc[nH]1)C(=O)N[C@@H](CC1CCCCC1)[C@@H](O)[C@@H](O)CN=[N+]=[N-] |
